# Data: ChEMBL document CHEMBL1138662, “Macrocyclic diacylglycerol-bis-lactones as conformationally constrained analogues of diacylglycerol-lactones. Interactions with protein kinase C” (J Med Chem, 2004)
# Tests used:
# [1] = Partition coefficient (logP); format: physicochemical; details: octanol/water
# [2] = Displacement of [20-3H]-phorbol 12,13-dibutyrate (PDBU) from recombinant Protein kinase C alpha (C1a/C1b domain) in presence of phosphatidyl serine
# How it was run: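 Competition binding: displacement of bound [20-3H]phorbol 12,13-dibutyrate from recombinant PKCα isozyme with phosphatidylserine present. IC50 derived by fitting data to a theoretical noncooperative competitive inhibition curve; binding affinity reported as Ki.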
Structure (SMILES),logP [1],Ki [2]
O=C1CCCCCCCCCCCCCC/C=C2\CC(CO)(CO1)OC2=O (stereo not given),3.85,12.2 nM
CC(C)CC(C/C=C1/CC(CO)(COC(=O)C(C)(C)C)OC1=O)CC(C)C (stereo not given),–,2.9 nM
CCCCCCCCCCCCCC(=O)OCC(CO)OC(C)=O (stereo not given),5.25,1000 nM
O=C1CCCCCCCCCCCCCCCCCC/C=C2/CC(CO)(CO1)OC2=O (stereo not given),5.81,10.3 nM
O=C1CCCCCCCCCC/C=C2/CC(CO)(CO1)OC2=O (stereo not given),1.88,52.7 nM
CCCCCCCCCCCCC/C=C1/C[C@@](CO)(COC(C)=O)OC1=O (stereo in doubt; 3),–,35 nM
CCCCCCCCCCCCCCCCC/C=C1\CC(CO)(COC(C)=O)OC1=O (stereo not given),7.11,28 nM

# Next, values leading:
logP [1],Ki [2],Structure (SMILES)
-0.08,1800 nM,O=C1CCCCCC/C=C2\CC(CO)(CO1)OC2=O (stereo not given)
3.85,6.07 nM,O=C1CCCCCCCCCCCCCC/C=C2/CC(CO)(CO1)OC2=O (stereo not given)
7.11,–,CCCCCCCCCCCCCCCCC/C=C1/CC(CO)(COC(C)=O)OC1=O (stereo not given)
5.36,35.1 nM,CCCCCCCCCCCCC/C=C1/C[C@@](CO)(COC(C)=O)OC1=O (stereo in doubt)
5.81,22 nM,O=C1CCCCCCCCCCCCCCCCCC/C=C2\CC(CO)(CO1)OC2=O (stereo not given)
5.36,77.8 nM,CCCCCCCCCCCCC/C=C1\CC(CO)(COC(C)=O)OC1=O (stereo not given)
4.53,138 nM,CCCCCCCCCCCCCC(=O)OCC1(CO)CCC(=O)O1 (stereo not given)
